Rows were chosen to be rich in hits. Some 3.7% of all compounds tested hit in one or more screens of this group.
Myeloid diff 2: induction of myeloid progenitor differentiation, primary screen, cell-based, flow cytometry, MLPCN library; ER-HoxA9 myeloid progenitors, lysozyme-GFP differentiation; calls only at 10 µM; actives 1% (n = 360,000); AID 624256, 2012;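 active means normalized GFP-positive differentiation at or above the plate's own cutoff, the solvent-only control mean plus 3 SD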;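 further: cells exposed to compound for four days before flow analysis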
Exocytosis inh: LAMP-1 surface exposure blockers, TALL-104 cells – cell-based, flow cytometry, MLPCN library, primary screen. TALL-104 LAMP-1 surface exposure; cells stimulated with thapsigargin and PMA. inhibition, % at 10 µM. actives 0.66% (n = 360,000). AID 651702, 2012;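 active means inhibition above about 55%, limit read from the data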
MC4R barr agon: MC4R agonists recruiting beta-arrestin, primary screen, cell-based, luminescence, agonist arm of biased-ligand search; actives 0.98% (n = 360,000); U2OS MC4R beta-arrestin complementation; percent of melanotan II response, DMSO zero; AID 540308, 2011; activation, % at 8.9 µM; Melanocortin receptor 4 (Homo sapiens), P32245;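 active means activation above a per-plate cutoff, the mean activation of sample wells on that plate plus 3 SD, cut at about 8% in these data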
EBI2 block: EBI2 receptor antagonists, beta-arrestin recruitment, primary screen, cell-based, luminescence, 7a,25-OHC stimulation, uHTS | 7a,25-OHC stimulated | inhibition, % at 5 µM | actives 0.81% (n = 360,000) | AID 651636, 2012; in the data active means inhibition above about 38%;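 further: enzyme fragment complementation signal reports receptor beta-arrestin coupling in cells; 0% = agonist plus DMSO wells and 100% = wells without agonist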
Target sequence (P32249 whole entry, looked up, the tested form may be a part): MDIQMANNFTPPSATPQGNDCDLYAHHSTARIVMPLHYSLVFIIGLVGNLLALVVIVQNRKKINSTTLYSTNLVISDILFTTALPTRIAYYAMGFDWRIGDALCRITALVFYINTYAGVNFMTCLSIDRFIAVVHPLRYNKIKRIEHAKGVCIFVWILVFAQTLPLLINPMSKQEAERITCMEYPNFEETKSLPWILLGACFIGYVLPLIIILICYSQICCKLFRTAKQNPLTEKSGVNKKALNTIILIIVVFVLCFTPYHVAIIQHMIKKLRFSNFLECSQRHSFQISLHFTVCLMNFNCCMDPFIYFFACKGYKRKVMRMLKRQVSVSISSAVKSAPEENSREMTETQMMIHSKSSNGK
MC4R antag cAMP: MC4R antagonists of cAMP signaling, primary screen, cell-based, TR-FRET, antagonist arm of biased-ligand search | MC4R-expressing cells, MTII-stimulated cAMP, LANCE TR-FRET | inhibition, % at 6.5 µM | actives 0.48% (n = 360,000);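 active means inhibition above its plate's cutoff, the mean of tested wells on that plate plus 3 SD, cut at about 29% in these data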;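 further: 0% = Melanotan II alone and 100% = Melanotan II plus saturating MCL0020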
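Assay system: human MC4R-expressing U2OS cells; reagent: Melanotan II stimulation of cells; dosing: 6.5 µM single dose; timing: compound 30 min, challenge 1 h, detection 1 h; signal: TR-FRET cAMP assay; replicates: one well per compound, no replicates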
* hit, by the source's call; i = inactive; ? = inconclusive; · = not tested or not shown; + = active, no number.

SMILES	Myeloid diff 2	Exocytosis inh	MC4R barr agon	EBI2 block	MC4R antag cAMP
Cc1ccc(S(=O)(=O)Nc2cccc3ncccc23)s1	?	0	-4	73*	5
CCCCCC/C=N/Nc1nnc(Cc2ccc(OC)c(OC)c2)c(=O)[nH]1	+	-10	3	-7	6
CC(=O)CCc1oc2ccc([N+](=O)[O-])cc2c1-c1ccc(C)o1	i	11	-2	-7	-4
CCc1nc2nc(C)c(NS(=O)(=O)c3ccc(C4CCCCC4)cc3)c(=O)n2[nH]1	i	-16	2	7	-3
CCCCNS(=O)(=O)CCNCCc1ccccc1	i	-6	-3	8	1
CC1=CC(C)(C)n2c(O)c(N=NC(N)=S)c3c(C)ccc1c32	+	-4	2	2	-3
CC1CC(C)C[N+](=C2C=C(N3CCCC3)CC(C)(C)C2)C1 (stereo not drawn)	+	4	-1	-6	-4
COc1ccc(C(=O)c2sc3nc(-c4ccccc4)ccc3c2N)cc1OC	+	8	8	36	-4
Cc1cccc(CSCc2ccc(C(=O)NCC3CCCO3)o2)c1 (stereo not drawn)	i	-2	-3	-5	11
O=C(NCCCO)/C(=C/c1ccc(-c2cccc([N+](=O)[O-])c2)o1)NC(=O)c1ccccc1	i	0	-2	-9	-11
CC1(C(=O)NS(=O)(=O)c2ccccc2C(F)(F)F)CCN1C(=O)CCC1CCCC1 (stereo not drawn)	i	-5	0	-7	17
Cc1c(Cl)cccc1NC(=O)CN(C1CCCCC1)S(C)(=O)=O	i	-8	3	-13	4
Cc1ccccc1-c1nc(S(=O)(=O)c2ccc(Br)cc2)c(NCc2cccnc2)o1	i	76*	-3	14	6
Cc1cccc(OCC(=O)O/N=C(\N)c2ccc(Cl)cc2)c1	i	0	12*	-3	-2
CCCCN(C(=O)C1CCN(C(=O)c2ccccc2C)CC1)c1c(N)n(CCCC)c(=O)[nH]c1=O	+	-1	-3	-10	5
CSc1nc2ccc(NC(=O)CS(=O)(=O)c3ccccc3)cc2s1	i	2	1	-12	10
COc1ccc(-c2c(-c3ccc(O)cc3O)n[nH]c2C(F)(F)F)cc1	i	-1	0	-3	-5
CC12CCCCC1C(C(N)=O)C(=O)O2 (stereo not drawn)	i	-6	0	3	5
O=C(O)CSc1ncnc2sc(-c3ccccc3)cc12	i	1	0	6	9
O=C(COC(=O)/C=C/c1cc(Br)ccc1F)Nc1ccc2[nH]c(=O)[nH]c2c1	i	0	8.9*	-2	2
O=C(c1ccoc1)N1CCC2(CC1)Oc1ccc(F)cc1C(=O)C21CC(c2ccc(Cl)cc2)=NO1 (stereo not drawn)	+	2	1	7	15
CCN(C(=O)CN1CCN(c2cccc(C(F)(F)F)c2)CC1)c1c(N)n(Cc2ccccc2)c(=O)[nH]c1=O	i	-2	0	3	-1
Cc1cc(Cl)ccc1-c1cc2nc(NCCCN(C)C)n(C)c(=O)c2s1	i	15	0	-12	7
N#CC1(NC(=O)COC(=O)c2cc(O)c3ccccc3c2O)CCCCC1	+	61*	-2	-50	-3
Cc1ccccc1-n1c(SCC(=O)c2c(N)n(C)c(=O)n(C)c2=O)nnc1-c1cccnc1	i	1	-1	-2	-1
SMILES	Myeloid diff 2	Exocytosis inh	MC4R barr agon	EBI2 block	MC4R antag cAMP
CC(NC(=O)c1ccco1)C(=O)N1CCc2ccccc2C1 (stereo not drawn)	+	-2	-1	-19	-2
COc1cc(/C=C2/SC(=S)N(Cc3ccccc3)C2=O)cc(Cl)c1O	+	2	-1	9	3
O=C(C1CCC1)N1CCc2cc(S(=O)(=O)NCC3COc4ccccc4O3)ccc21 (stereo not drawn)	i	1	0	-2	6
Cc1ccc(/C(N)=N/OC(=O)c2ccc(Cl)cc2Cl)cc1	+	2	2	9	18
O=C1C=C(c2cccc3c2sc2ccccc23)C[C@@H](c2ccc(F)cc2)C1	i	1	-1	67*	0
O=C(Cn1nc(C(=O)O)c2ccccc2c1=O)Nc1cc(S(=O)(=O)N2CCOCC2)ccc1Cl	i	0	1	-2	13
NS(=O)(=O)c1ccc(CCNC(=O)Cc2ccc(Cl)cc2)cc1	i	43	0	-2	-5
CC(=O)Nc1ccc(NC2=CC(=O)c3ccccc3C2=O)cc1	i	9	-1	-4	-7
Cc1ccc(N)c(C(=O)CCCCC(=O)O)c1	+	-2	2	-3	10
CCOC(=O)c1[nH]c2ccc(Cl)cc2c1NC(=O)c1nonc1C	i	-1	8.9*	-4	4
COc1ccc2nc(C)cc(Nc3ccc(C)cc3)c2c1	i	7	0	16	7
CN1CC[C@@H]2C(=O)N3CCc4ccc(-c5ccc6c(c5)OCO6)cc4[C@@H]3C[C@@H]21	i	0	3	6	3
Cc1cc(F)ccc1NC(=O)c1cc(S(=O)(=O)N2CCc3ccccc32)cn1C	i	-4	0	10	6
COc1ccc(Br)cc1C(=O)Nc1ccc(C(=O)NCC(C)C)cc1	i	6	-4	0	14
CSc1ccc(CN2CCC(C)(Oc3ccc4ccccc4c3)C2)cc1 (stereo not drawn)	+	1	1	0	4

From PubChem
